This note sets out measurements from ChEMBL document CHEMBL3352236, “Discovery and molecular modeling of novel 1-indolyl acetate--5-nitroimidazole targeting tubulin polymerization as antiproliferative agents” (Eur J Med Chem, 2014).

pIC50: −log10 of the molar value.

For data set [1], the system named is A549. As to the kind of experiment: Antiproliferative activity against human A549 cells after 24 to 48 hrs by CKK8 assay. The format is functional, cell-based. A digest of the protocol:
(§1)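 CCK-8 assay. 1–5 × 10³ cells per well grown at 37 °C for 12 h, then exposed to rising compound concentrations in 10% FBS for 24 or 48 h. CCK-8 dye added and incubated 1–2 h at 37 °C, […]. Percent inhibition or IC50 taken relative to DMSO-treated control wells.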

Data set [2] relates to HeLa. As to the kind of experiment: Antiproliferative activity against human HeLa cells after 24 to 48 hrs by CKK8 assay. Format: functional, cell-based. A digest of the protocol: as §1
For data set [3], the system named is U-251. As to the kind of experiment: Antiproliferative activity against human U251 cells after 24 to 48 hrs by CKK8 assay. Format: functional, cell-based. The procedure, abridged: as §1
A short description of data set [4]: Cytotoxicity against human macrophages assessed as reduction in cell viability after 24 hrs by MTT assay. The format is cell-based, Macrophage. A digest of the protocol: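 Human macrophages at 5*10⁵ cells per well treated with a range of compound concentrations for 24 h at 37 °C, 5% CO₂. MTT (4 mg/mL) added and left 4 h, then centrifugation at 1200 rcf for 5 min and formazan dissolved in DMSO. Absorbance read at 570 nm. Triplicate wells, assay run three times, mean CC50 (50% viability loss) ± SD reported.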
For orientation: Formazan colour is commonly taken as a measure of viable cells.

Data set [5] addresses Tubulin (Bos taurus, UniProt Q6B856+Q862L2+Q862F3). Description: Inhibition of bovine brain tubulin preincubated for 20 mins by turbidimetry.

By pIC50 is commonly meant −log10 of the IC50, conventionally taken in molar units. High values mean a low IC50, low ones a high IC50. Broadly, the CC50 is the concentration giving 50% cytotoxicity. One may read the IC50 as the concentration at which inhibition is half-maximal. In the case of `O=C(OCCn1c([N+](=O)[O-])cnc1/C=C/c1ccc(Cl)cc1)c1c[nH]c2ccccc12`, the figures for the pIC50 in data set [1], in data set [2] and in data set [3] were 5.35, 5.42 and 5.49, respectively. In addition, in data set [4], the CC50 at 24 h stood at 104 µM. This compound showed an IC50 in data set [5] of 98.8 µM.

With `O=C(OCCn1c([N+](=O)[O-])cnc1/C=C/c1ccccc1Cl)c1c[nH]c2ccccc12`, the pIC50 is 5.37 in data set [1], 5.51 in data set [2] and 5.53 in data set [3]. Besides, in data set [4], the 50% cytotoxic concentration (CC50) at 24 h stood at 132 µM. The compound also yielded a half-maximal inhibitory concentration (IC50) in data set [5] of 71.2 µM.

As for `O=C(OCCn1c([N+](=O)[O-])cnc1/C=C/c1cccc(Cl)c1)c1c[nH]c2ccccc12`, the pIC50 is 5.30 in data set [1], 5.38 in data set [2] and 5.39 in data set [3]. In data set [4], the CC50 at 24 h worked out at 156 µM. The compound also had an IC50 in data set [5] of 103 µM.

As to `O=C(OCCn1c([N+](=O)[O-])cnc1/C=C\c1ccccc1Br)c1c[nH]c2ccccc12`, the pIC50 in data set [1] was 5.29; in data set [2], 5.39; in data set [3] it was 5.51. The CC50 at 24 h in data set [4] came to 145 µM. The compound also showed an IC50 in data set [5] of 112.2 µM.

With `O=C(OCCn1c([N+](=O)[O-])cnc1/C=C\c1cccc(Br)c1)c1c[nH]c2ccccc12`, the negative-log IC50 (pIC50) in data set [1] is 5.22; in data set [2] it was 5.32; in data set [3], 5.41. Moreover, the 50% cytotoxic concentration (CC50) at 24 h in data set [4] turned out to be 164 µM. The IC50 in data set [5] amounted to 162 µM.

For `O=C(OCCn1c([N+](=O)[O-])cnc1/C=C\c1ccc(Br)cc1)c1c[nH]c2ccccc12`, the pIC50 in data set [1] was 5.26; in data set [2], 5.32; in data set [3], 5.41. For the same compound, in data set [4], the CC50 at 24 h is 98 µM. Moreover, the IC50 in data set [5] was found to be 123.3 µM.

With `O=C(OCCn1c([N+](=O)[O-])cnc1/C=C\c1ccccc1[N+](=O)[O-])c1c[nH]c2ccccc12`, the results for the pIC50 in data set [1], in data set [2] and in data set [3] were 5.67, 5.91 and 5.95, respectively. In data set [4], the CC50 at 24 h amounted to 109 µM. In data set [5], the IC50 turned out to be 6.3 µM.

With `O=C(OCCn1c([N+](=O)[O-])cnc1/C=C\c1cccc([N+](=O)[O-])c1)c1c[nH]c2ccccc12`, the values for the pIC50 in data set [1], in data set [2] and in data set [3] were 5.54, 5.70 and 5.55, respectively. The CC50 at 24 h in data set [4] was found to be 123 µM. For the same compound, the IC50 in data set [5] stood at 19.5 µM.

With `O=C(OCCn1c([N+](=O)[O-])cnc1/C=C\c1ccc([N+](=O)[O-])cc1)c1c[nH]c2ccccc12`, the values for the pIC50 in data set [1], in data set [2] and in data set [3] were 5.70, 5.75 and 5.69, respectively. Further, the CC50 at 24 h in data set [4] worked out at 200 µM. In data set [5], the IC50 worked out at 6.9 µM.

On to `Cc1ccccc1/C=C\c1ncc([N+](=O)[O-])n1CCOC(=O)c1c[nH]c2ccccc12`, for which the results for the negative logarithm of the IC50 (pIC50) in data set [1], in data set [2] and in data set [3] were 5.40, 5.35 and 5.55, respectively. Also, the 50% cytotoxic concentration (CC50) at 24 h in data set [4] was found to be 202 µM. Also, in data set [5], the IC50 is 67.2 µM.

Consider `Cc1cccc(/C=C\c2ncc([N+](=O)[O-])n2CCOC(=O)c2c[nH]c3ccccc23)c1`, for which the negative logarithm of the IC50 (pIC50) was 5.36 in data set [1], 5.42 in data set [2] and 5.52 in data set [3]. Moreover, in data set [4], the CC50 at 24 h is 154 µM. The same compound yielded an IC50 in data set [5] of 75.3 µM.

On to `Cc1ccc(/C=C\c2ncc([N+](=O)[O-])n2CCOC(=O)c2c[nH]c3ccccc23)cc1`, for which the results for the pIC50 in data set [1], in data set [2] and in data set [3] were 5.41, 5.64 and 5.51, respectively. The 50% cytotoxic concentration (CC50) at 24 h in data set [4] was found to be 123 µM. Also, the half-maximal inhibitory concentration (IC50) in data set [5] was determined as 45.2 µM.

Consider `COc1ccccc1/C=C\c1ncc([N+](=O)[O-])n1CCOC(=O)c1c[nH]c2ccccc12`, for which the negative logarithm of the IC50 (pIC50) in data set [1] is 5.51; in data set [2] it was 5.49; in data set [3], 5.39. Moreover, the half-maximal cytotoxic concentration (CC50) at 24 h in data set [4] came out at 77 µM. Moreover, in data set [5], the IC50 was 21.4 µM.

As to `COc1cccc(/C=C\c2ncc([N+](=O)[O-])n2CCOC(=O)c2c[nH]c3ccccc23)c1`, the figures for the pIC50 in data set [1], in data set [2] and in data set [3] were 5.39, 5.40 and 5.56, respectively. Also, the CC50 at 24 h in data set [4] was 89 µM. In data set [5], this compound yielded an IC50 of 67.7 µM.

Turning to `COc1ccc(/C=C\c2ncc([N+](=O)[O-])n2CCOC(=O)c2c[nH]c3ccccc23)cc1`, the pIC50 is 5.40 in data set [1], 5.41 in data set [2] and 5.51 in data set [3]. Further, in data set [4], the 50% cytotoxic concentration (CC50) at 24 h was found to be 106 µM. Besides, the IC50 in data set [5] was determined as 50.3 µM.

For the compound `O=C(OCCn1c([N+](=O)[O-])cnc1/C=C\c1ccc(Cl)cc1Cl)c1c[nH]c2ccccc12`, the pIC50 is 5.70 in data set [1], 5.98 in data set [2] and 6.06 in data set [3]. In data set [4], the CC50 at 24 h is 287 µM. The IC50 in data set [5] worked out at 2.4 µM.

With `O=C(OCCn1c([N+](=O)[O-])cnc1/C=C\c1cccc2ccccc12)c1c[nH]c2ccccc12`, the figures for the pIC50 in data set [1], in data set [2] and in data set [3] were 5.15, 4.99 and 4.89, respectively. For the same compound, the 50% cytotoxic concentration (CC50) at 24 h in data set [4] worked out at 158 µM. In data set [5], this compound came in with an IC50 of 186.5 µM.

Regarding `O=C(OCCn1c([N+](=O)[O-])cnc1/C=C\c1ccccc1)c1c[nH]c2ccccc12`, the pIC50 was 5.07 in data set [1], 4.87 in data set [2] and 4.77 in data set [3]. In addition, in data set [4], the CC50 at 24 h is 105 µM. Also, the IC50 in data set [5] amounted to 204.1 µM.

Regarding `COc1ccc(/C=C\c2cc(OC)c(OC)c(OC)c2)cc1O` [COMBRETASTATIN A4], the pIC50 was 5.55 in data set [1], 5.84 in data set [2] and 6.27 in data set [3].
